{"source": "ChEMBL document CHEMBL3045605", "about": "“Synthesis and anticancer evaluation of novel 3,5-diaryl-thiazolo[4,5-d]pyrimidin-2-one derivatives” (2013)", "format_in_all_cases": "functional", "key": {"UACC-257": {"test_system": "UACC-257", "experiment": "Anticancer activity against Homo sapiens (human) UACC257 cells by SRB assay", "method_in_brief": "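NCI five-dose follow-up on the 60-line human tumour panel at tenfold dilutions from 10−4 to 10−8 M, with growth read by sulforhodamine B protein assay against untreated controls. For each cell line, GI50 (half growth inhibition), TGI (total growth inhibition) and LC50 (50% death of initial cells) are calculated as molar concentrations.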"}, "Malme-3M": {"test_system": "Malme-3M", "experiment": "Anticancer activity against Homo sapiens (human) MALME-3M cells by SRB assay", "method_in_brief": "(§1)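 NCI 60-line panel, five tenfold dilutions from 10−4 to 10−8 M, growth read by sulforhodamine B staining against untreated controls. From the dose–response per line: GI50 (molar concentration giving half growth inhibition), TGI (molar concentration giving total growth inhibition, cytostatic) and LC50 (molar concentration killing 50% of initial cells, cytotoxic).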"}, "K562": {"test_system": "K562", "experiment": "Anticancer activity against Homo sapiens (human) K562 cells by SRB assay", "method_in_brief": "as §1"}}, "data": [{"smiles": "O=c1sc2c(Cl)nc(-c3ccccc3)nc2n1-c1ccccc1", "values": [{"measurement": "GI50", "setting": "UACC-257", "value": 8.91, "unit": "µM"}, {"measurement": "TGI", "setting": "UACC-257; read-out: pTGI (converted)", "value": 31.6, "unit": "µM"}, {"measurement": "GI50", "setting": "Malme-3M", "value": 14.8, "unit": "µM"}, {"measurement": "TGI", "setting": "Malme-3M; read-out: pTGI (converted)", "value": 79.4, "unit": "µM"}, {"measurement": "GI50", "setting": "K562", "value": 4.07, "unit": "µM"}]}]}
